According to ChEMBL document CHEMBL3526046, “The role of aldehyde oxidase and xanthine oxidase in the biotransformation of a novel negative allosteric modulator of metabotropic glutamate receptor subtype 5” (Drug Metab Dispos, 2012):
Blank lines part the entries; values can stand above or below the molecule they belong to.

Legend:
Plasma [1] = test: Drug level in Sprague-Dawley rat plasma treated with 56.6 mg/kg, ip VU0409106 single dose by LC-MS/MS analysis; type: ADME, organism-based; parameters: dose 56.6 mg/kg, route intraperitoneal; conditions: in vivo
Procedure, shortened: (§1)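 Male Sprague-Dawley rats given a single intraperitoneal dose of 56.6 mg/kg. Plasma extracted with 2 volumes acetonitrile and centrifuged; metabolites profiled by LC-MS/MS.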

Hepatocyte [2] = test: Drug level in human cryopreserved hepatocytes treated with 25 uM VU0409106 by LC-MS/MS analysis; type: ADME, cell-based
Procedure, shortened: (§2)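 Pooled cryopreserved hepatocytes (2 × 10^6 cells/ml) in Krebs-Henseleit buffer, 25 µM substrate, 37°C for 4 h. Rat donors were 14 males, cynomolgus 4 males, human 20 mixed gender. Cells precipitated with 2 volumes MeCN, centrifuged at 4°C; supernatant dried under nitrogen, reconstituted in 15% aqueous MeCN for LC-MS.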

Hepatocyte [3] = test: Drug level in Sprague-Dawley rat cryopreserved hepatocytes treated with 25 uM VU0409106 by LC-UV-MS analysis; type: ADME, cell-based
[4] = Drug level in cynomolgus monkey hepatic S9 fraction treated with 25 uM VU0409106 by LC-UV-MS analysis; type: ADME, tissue-based, Macaca fascicularis, Liver
Procedure, shortened: (§3)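 Hepatic S9 (5 mg/ml) in 0.1 M potassium phosphate pH 7.4 with 3 mM MgCl2 and 25 µM substrate, 37°C, 1 h under ambient oxygen; NADPH (2 mM) added in select runs. Reactions started by adding substrate. Protein precipitated with 2 volumes MeCN and the supernatant dried under nitrogen, reconstituted in 85:15 10 mM ammonium formate (pH 4.1)-MeCN, then analysed by LC-MS.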

[5] = Drug level in human hepatic S9 fraction treated with 25 uM VU0409106 by LC-UV-MS analysis; type: ADME, tissue-based, Liver; procedure, shortened: as §3
Plasma [6] = test: Retention time in Sprague-Dawley rat plasma treated with 56.6 mg/kg, ip VU0409106 single dose; type: ADME, organism-based; parameters: dose 56.6 mg/kg, route intraperitoneal; conditions: in vivo; procedure, shortened: as §1
Hepatocyte [7] = test: Drug level in human cryopreserved hepatocytes treated with 25 uM VU0409106 by LC-MS/MS analysis in presence of 1-ABT pan-450 inactivator; type: ADME, cell-based; procedure, shortened: as §2
[8] = Drug level in cynomolgus monkey cryopreserved hepatocytes treated with 25 uM VU0409106 by LC-MS/MS analysis; type: ADME, cell-based, Macaca fascicularis, Hepatocyte; procedure, shortened: as §2
Hepatocyte [9] = test: Drug level in Sprague-Dawley rat cryopreserved hepatocytes treated with 25 uM VU0409106 by LC-MS/MS analysis in presence of 1-ABT pan-450 inactivator; type: ADME, cell-based
[10] = Inhibition of group 3 mGluR (unknown origin); parameters: species or system Homo sapiens
[11] = Drug metabolism in human hepatic S9 fraction assessed as 3-(2,4-dioxo-1,2,3,4-tetrahydropyrimidin-5-yloxy)-5-fluoro-N-(thiazol-2-yl)benzamide at 1 uM by LC-MS/MS analysis; type: ADME, Liver; conditions: s9, 1 µM
[12] = Plasma clearance in Sprague-Dawley rat at 1 mg/kg, iv administered as single dose; type: ADME, organism-based; parameters: dose 1 mg/kg, route intravenous
Procedure, shortened: (§4)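 Cannulated male Sprague-Dawley rats dosed at 1 mg/kg through a jugular catheter in 10% ethanol/70% PEG400/20% saline. Carotid blood drawn at 0.033 to 24 h into chilled EDTA tubes; plasma stored at -80°C. Parameters derived by noncompartmental analysis.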

[13] = Drug metabolism in human cryopreserved hepatocytes assessed as hydroxylated pyrimidine metabolite formation at 25 uM by LC-MS/MS analysis in presence of 1-ABT pan-450 inactivator; type: ADME, cell-based, Hepatocyte; procedure, shortened: as §2
[14] = Drug metabolism in cynomolgus monkey hepatic S9 fraction assessed as 3-fluoro-N-(4-methylthiazol-2-yl)-5-(6-oxo-1,6-dihydropyrimidin-5-yloxy)benzamide at 1 uM by LC-MS/MS analysis; type: ADME, Macaca fascicularis, Liver; conditions: s9, 1 µM
[15] = Drug metabolism in human cryopreserved hepatocytes assessed as 3-fluoro-N-(4-methylthiazol-2-yl)-5-(6-oxo-1,6-dihydropyrimidin-5-yloxy)benzamide at 25 uM by LC-MS/MS analysis; type: ADME, cell-based, Hepatocyte; procedure, shortened: as §2
[16] = Inhibition of group 2 mGluR (unknown origin); parameters: species or system Homo sapiens
[17] = Inhibition of group 1 mGluR (unknown origin); parameters: species or system Homo sapiens
[18] = Intrinsic clearance in Sprague-Dawley rat cryopreserved hepatocytes at 1 uM; type: ADME, cell-based, Hepatocyte
Procedure, shortened: (§5)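 Hepatocyte depletion assay at 2 × 10^6 cells/ml, 37°C, ambient oxygen. Aliquots taken at 0, 15, 30, 60 and 120 min, quenched in ice-cold MeCN containing internal standard, analysed by LC-MS/MS in triplicate. Intrinsic clearance estimated by the substrate depletion method.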

[19] = Volume of distribution at steady state in Sprague-Dawley rat at 1 mg/kg, iv administered as single dose; type: ADME, organism-based; parameters: dose 1 mg/kg, route intravenous; conditions: in vivo, read-out: Vdss; procedure, shortened: as §4
[20] = Intrinsic clearance in cynomolgus monkey hepatic S9 fraction at 1 uM; type: ADME, tissue-based, Macaca fascicularis, Liver
Procedure, shortened: (§6)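 Substrate depletion at 1 µM in 0.1 M potassium phosphate pH 7.4, S9 2.5 mg/ml or cytosol 1 mg/ml, ± NADPH 1 mM, 37°C. Sampled at 0, 3, 7, 15, 25 and 45 min, quenched in cold MeCN with internal standard, analysed by LC-MS/MS in triplicate. CLint scaled using 120.7 mg S9 or 80.7 mg cytosol protein.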

[21] = Drug metabolism in Sprague-Dawley rat cryopreserved hepatocytes assessed as hydroxylated thiazole metabolite formation at 25 uM by LC-MS/MS analysis in presence of 1-ABT pan-450 inactivator; type: ADME, cell-based, Hepatocyte; procedure, shortened: as §2
[22] = Intrinsic clearance in human hepatic cytosol at 1 uM; type: ADME, tissue-based, Liver; procedure, shortened: as §6
[23] = Intrinsic clearance in cynomolgus monkey hepatic S9 fraction at 1 uM in presence of NADPH; type: ADME, tissue-based, Macaca fascicularis, Liver; procedure, shortened: as §6
[24] = Intrinsic clearance in human cryopreserved hepatocytes at 1 uM; type: ADME, cell-based, Hepatocyte; procedure, shortened: as §5
[25] = Intrinsic clearance in human hepatic S9 fraction at 1 uM in presence of NADPH; type: ADME, tissue-based, Liver; procedure, shortened: as §6
[26] = Drug metabolism in Sprague-Dawley rat hepatic S9 fraction assessed as 3-fluoro-N-(4-methylthiazol-2-yl)-5-(6-oxo-1,6-dihydropyrimidin-5-yloxy)benzamide at 25 uM by LC-MS/MS analysis; type: ADME, Liver; conditions: s9, 25 µM
[27] = Drug metabolism in cynomolgus monkey hepatic S9 fraction assessed as 3-(2,4-dioxo-1,2,3,4-tetrahydropyrimidin-5-yloxy)-5-fluoro-N-(thiazol-2-yl)benzamide at 1 uM by LC-MS/MS analysis; type: ADME, Macaca fascicularis, Liver; conditions: s9, 1 µM
[28] = Drug metabolism in human cryopreserved hepatocytes assessed as hydroxylated thiazole metabolite formation at 25 uM by LC-MS/MS analysis in presence of 1-ABT pan-450 inactivator; type: ADME, cell-based, Hepatocyte; procedure, shortened: as §2
Plasma [29] = test: Drug metabolism in Sprague-Dawley rat plasma assessed as hydroxylated thiazole metabolite formation at 56.6 mg/kg, ip single dose by LC-MS/MS analysis; type: ADME, organism-based; parameters: dose 56.6 mg/kg, route intraperitoneal; conditions: in vivo; procedure, shortened: as §1
[30] = Drug metabolism in Sprague-Dawley rat hepatic S9 fraction assessed as 3-(2,4-dioxo-1,2,3,4-tetrahydropyrimidin-5-yloxy)-5-fluoro-N-(thiazol-2-yl)benzamide at 25 uM by LC-MS/MS analysis; type: ADME, Liver; conditions: s9, 25 µM
[31] = Intrinsic clearance in cynomolgus monkey cryopreserved hepatocytes at 1 uM; type: ADME, cell-based, Macaca fascicularis, Hepatocyte; procedure, shortened: as §5
[32] = Drug metabolism in human hepatic S9 fraction assessed as 3-fluoro-N-(4-methylthiazol-2-yl)-5-(6-oxo-1,6-dihydropyrimidin-5-yloxy)benzamide at 1 uM by LC-MS/MS analysis; type: ADME, Liver; conditions: s9, 1 µM
[33] = Plasma clearance in cynomolgus monkey at 1 mg/kg, iv administered as single dose; type: ADME, organism-based, Macaca fascicularis; parameters: dose 1 mg/kg, route intravenous
Procedure, shortened: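 Male cynomolgus monkeys (n = 2, about 3 kg) given 1 mg/kg i.v. via the saphenous vein in 10% ethanol/60% PEG400/30% isotonic saline. Femoral blood sampled from 0.033 to 24 h into chilled EDTA tubes; plasma kept at -80°C.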

Plasma [34] = test: Drug metabolism in Sprague-Dawley rat plasma assessed as hydroxylated pyrimidine metabolite formation at 56.6 mg/kg, ip single dose by LC-MS/MS analysis; type: ADME, organism-based; parameters: dose 56.6 mg/kg, route intraperitoneal; conditions: in vivo; procedure, shortened: as §1
[35] = Intrinsic clearance in Sprague-Dawley rat hepatic cytosol at 1 uM; type: ADME, tissue-based, Liver; procedure, shortened: as §6
[36] = Effective half life in Sprague-Dawley rat at 1 mg/kg, iv administered as single dose; type: ADME, organism-based; parameters: dose 1 mg/kg, route intravenous; conditions: in vivo; procedure, shortened: as §4
[37] = Intrinsic clearance in Sprague-Dawley rat hepatic S9 fraction at 1 uM in presence of NADPH; type: ADME, tissue-based, Liver; procedure, shortened: as §6
[38] = Intrinsic clearance in Sprague-Dawley rat hepatic S9 fraction at 1 uM; type: ADME, tissue-based, Liver; procedure, shortened: as §6
[39] = Drug metabolism in human cryopreserved hepatocytes assessed as 3-(2,4-dioxo-1,2,3,4-tetrahydropyrimidin-5-yloxy)-5-fluoro-N-(thiazol-2-yl)benzamide at 25 uM by LC-MS/MS analysis; type: ADME, cell-based, Hepatocyte; procedure, shortened: as §2
[40] = Drug metabolism in Sprague-Dawley rat cryopreserved hepatocytes assessed as hydroxylated pyrimidine metabolite formation at 25 uM by LC-MS/MS analysis in presence of 1-ABT pan-450 inactivator; type: ADME, cell-based, Hepatocyte; procedure, shortened: as §2

- Drug metabolism (Plasma [1]): metabolite_detected
- Drug metabolism (Hepatocyte [2]): metabolite_detected
- Drug metabolism (Hepatocyte [3]): metabolite_detected
- Drug metabolism [4]: metabolite_detected
- Drug metabolism [5]: metabolite_detected
- Retention_time (Plasma [6]): 13.4 min
- Drug metabolism (Hepatocyte [7]): metabolite_not_detected
- Drug metabolism [8]: metabolite_detected
- Drug metabolism (Hepatocyte [9]): metabolite_not_detected
Structure (SMILES): Cc1csc(NC(=O)c2cc(O)cc(Oc3c[nH]c(=O)[nH]c3=O)c2)n1

- IC50 [10]: ≥ 10 µM
- Drug metabolism [11]: metabolite_detected
- clearance [12]: 43 mL/min/kg
- Drug metabolism [13]: metabolite_not_detected
- Drug metabolism [14]: metabolite_detected
- Drug metabolism [15]: metabolite_detected
- IC50 [16]: ≥ 10 µM
- IC50 [17]: ≥ 10 µM
- CLint at 1 µM [18]: 96 mL/min/kg
- Vd [19]: 0.81 L/kg
- CLint at 1 µM [20]: 34 mL/min/kg
- Drug metabolism [21]: metabolite_not_detected
- CLint at 1 µM [22]: 3.7 mL/min/kg
- CLint at 1 µM [23]: 37 mL/min/kg
- CLint at 1 µM [24]: 6.9 mL/min/kg
- CLint at 1 µM [25]: 15 mL/min/kg
- Drug metabolism [26]: metabolite_detected
- Drug metabolism [27]: metabolite_detected
- Drug metabolism [28]: metabolite_not_detected
- Drug metabolism (Plasma [29]): metabolite_detected
- Drug metabolism [30]: metabolite_detected
- CLint at 1 µM [31]: 194 mL/min/kg
- Drug metabolism [32]: metabolite_detected
- clearance [33]: 24 mL/min/kg
- Drug metabolism (Plasma [34]): metabolite_detected
- Retention_time (Plasma [6]): 14.5 min
- CLint at 1 µM [35]: 16 mL/min/kg
- half-life [36]: < 15 min
- CLint at 1 µM [37]: 54 mL/min/kg
- CLint at 1 µM [38]: 25 mL/min/kg
- Drug metabolism [39]: metabolite_detected
- Drug metabolism [40]: metabolite_not_detected
Structure (SMILES): Cc1csc(NC(=O)c2cc(F)cc(Oc3cncnc3)c2)n1
